# High-throughput results deposited in PubChem by several laboratories.
# p97 inhibitor: blocks human p97 ATPase activity; P55072; AID 1481; 220,000 compounds, 0.42% hits; recombinant p97 ATPase, Kinase-Glo ATP luminescence, 3 h; inhibition, % at 8 µM; in the data active = inhibition above about 15%;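 note: 0% = DMSO vehicle and 100% = wells lacking enzyme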
# Target sequence (P55072 whole entry, looked up): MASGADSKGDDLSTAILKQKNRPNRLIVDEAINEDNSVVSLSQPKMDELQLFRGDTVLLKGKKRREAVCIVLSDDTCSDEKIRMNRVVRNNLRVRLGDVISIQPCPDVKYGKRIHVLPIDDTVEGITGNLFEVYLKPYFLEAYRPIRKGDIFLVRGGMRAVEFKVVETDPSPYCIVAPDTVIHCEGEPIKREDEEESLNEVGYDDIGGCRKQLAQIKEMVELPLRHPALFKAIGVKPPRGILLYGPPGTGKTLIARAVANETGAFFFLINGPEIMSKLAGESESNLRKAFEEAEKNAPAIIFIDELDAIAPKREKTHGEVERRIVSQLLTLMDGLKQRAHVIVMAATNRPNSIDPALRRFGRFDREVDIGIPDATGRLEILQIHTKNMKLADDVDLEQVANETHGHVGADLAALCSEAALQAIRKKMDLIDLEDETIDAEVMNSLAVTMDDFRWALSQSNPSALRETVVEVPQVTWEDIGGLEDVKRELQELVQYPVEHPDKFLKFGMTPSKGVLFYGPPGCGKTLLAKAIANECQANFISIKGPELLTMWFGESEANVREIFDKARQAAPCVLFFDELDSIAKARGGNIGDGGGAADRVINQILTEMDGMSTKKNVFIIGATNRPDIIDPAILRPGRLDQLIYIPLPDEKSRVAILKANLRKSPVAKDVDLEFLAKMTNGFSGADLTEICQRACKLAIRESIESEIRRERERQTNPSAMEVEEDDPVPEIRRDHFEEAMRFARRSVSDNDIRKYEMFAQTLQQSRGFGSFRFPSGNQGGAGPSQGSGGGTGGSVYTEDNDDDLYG
# RBBP9 inh: inhibitors of human serine hydrolase RBBP9. recombinant RBBP9, FP-Rh probe fluorescence polarization. inhibition, % at 7.94 µM. 220,000 compounds, 0.2% hits. AID 1515;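 active = inhibition above the campaign mean of all tested compounds plus 3 SD, cut at about 14% in these data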;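 note: plate controls were DMSO wells with RBBP9 for no effect and wells lacking RBBP9 protein for full effect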
#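 Assay system: recombinant human RBBP9; Reagent: Serine-hydrolase probe FP-Rh, 375 nM pre-mixing; Doses: 7.94 µM single dose, 0.794% DMSO; Incubation: 30 min then 45 min, 25 °C; Detection: fluorescence polarization (mP), excitation 525 nm, emission 598 nm; Evaluation: percent inhibition from mP, scaled between DMSO and no-protein wells.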
# Wee1 stabilizer: inhibitors of human Wee1 degradation. P30291. HeLa Luc-Wee1K328M stability, luciferase luminescence; 100% = proteasome inhibitor MG132 effect. reporter increase, % at 5 µM. 220,000 compounds, 1.2% hits;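 active = activation above the mean of all tested compounds plus 3 SD, set per screening run, cut at about 8.8% in these data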;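 note: cells exposed to compound for 20 h before luminescence read; 0% = DMSO alone and 100% = MG132 at 30 µM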
# TNF death inh: inhibitors of TNF-alpha induced necroptosis in Jurkat FADD-/- cells; Jurkat FADD-/- TNF necroptosis rescue, ATP luminescence, 24 h; 0 = TNF only, 100 = no-TNF cells; activation (protection from cell death), % at 10 µM; 220,000 compounds, 0.068% hits;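 active = activation, meaning protection from cell death, of at least 50% relative to plate controls; inactive = activation below 50%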;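 note: necroptosis triggered by 40 ng/mL TNF-alpha added together with compound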
# L929 necroptosis: blocks zVAD induced death of L929 cells; L929 zVAD necroptosis rescue, ATP luminescence, 24 h; with zVAD 60 µM; viability rescue, % at 10 µM; 220,000 compounds, 0.38% hits; AID 1377;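 active = activation, scaled between plate controls, above about 75%, limit read from the data; inactive = activation under that limit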;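 note: 0% = zVAD with DMSO and 100% = DMSO alone without zVAD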
# PfM18AAP inh: PfM18AAP enzyme inhibition | recombinant PfM18AAP, H-Glu-NHMec fluorogenic cleavage | inhibition, % at 7.35 µM | 290,000 compounds, 1.2% hits | AID 1822;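 active = inhibition above the campaign mean inhibition over all tested compounds plus 3 SD, cut at about 28% in these data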;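 note: 0% = plate median of test compound wells and 100% = 2 mM ZnCl2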
# An asterisk follows results filed as active; nt = no result shown. Only some compounds are listed: those with a hit (about 2.7% of all), similar ones and a draw of the others.
SMILES,p97 inhibitor,RBBP9 inh,Wee1 stabilizer,TNF death inh,L929 necroptosis,PfM18AAP inh
COc1ccc(CNc2ccc(Br)cc2)cc1,4,-13,10*,28,20,-1
COc1ccc(-c2nnc(SCC(=O)Nc3ccc(C)cc3)n2C)cc1,1,-6,9.8*,-1,0,-2
NC(=S)N/N=C/c1ccc(-c2ccc([N+](=O)[O-])cc2)o1,9,8,-2,-4,1,42*
CC(/C=N/N1CCN(c2ccccc2)CC1)=C\c1ccccc1,3,1,0,-2,0,-1
O=C(CS(=O)(=O)c1ccccc1)c1cc2cc(F)ccc2oc1=O,nt,nt,nt,nt,nt,28*
COc1cc(CNc2ccc3c(c2)CCC3)cc(OC)c1O,-2,-10,4,-1,1,38*
CSc1nc2ncc3c(n2n1)CC(C)(C)CC3=O,7,-3,8.9*,0,2,-7
Cc1cc(/C=N/n2cnnc2)c(C)n1-c1cccc(Cl)c1,3,0,4,-3,0,29*
CCC(C(=O)NCCCN1CCN(C)CC1)n1nc(C)n2c(cc3occc32)c1=O (centres undefined),nt,nt,nt,nt,nt,-3
COC(C(=O)Nc1ccc(NC(=O)C(OC)c2ccccc2)cc1)c1ccccc1 (centres undefined),nt,nt,nt,nt,nt,-2
CC(=O)NNc1cc(C)nc(N)n1,4,4,-1,1,-1,7
O=C(CN1CCCCC1)NNc1nc(-c2ccccc2)c2cc(Br)ccc2n1,-5,2,-2,4,0,1
COCCn1nnnc1C(c1cc2cc(OC)c(OC)cc2[nH]c1=O)N1CCN(c2ccc(O)cc2)CC1 (centres undefined),4,7,-1,2,1,28*
COC(=O)C(NC(=O)c1cccnc1Cl)C(C)C (centres undefined),3,-1,0,1,0,-1
COC(=O)c1ccc(NC(=O)CN2CCC(NC(=O)c3ccco3)CC2)cc1,2,-3,11*,1,6,3
COc1ccc(CNc2ncnc3cc(Cl)ccc23)cc1OC,0,-6,-1,2,1,-12
CN(C)c1nc(=NCc2ccco2)ss1,6,3,8,-18,-1,47*
CC(C)CCNC(=O)CCCn1c(=O)[nH]c2ccc(Br)cc2c1=O,-20,2,1,0,1,4
O=C1NCCN/C1=C\C(=O)c1cccc(Br)c1,-2,-5,-2,0,0,1
NC(=O)c1ccc(N2CCN(c3ccccc3F)CC2)c([N+](=O)[O-])c1,0,-6,2,-2,1,6
CCc1ccc(OCCn2cccn2)cc1,-5,-7,1,1,0,0
Cc1ccc(NC(=O)C2COc3ccccc3O2)nc1 (centres undefined),2,-3,1,89*,1,3
CC(C)N(C(=O)c1nn(C)c2c1CSc1ccccc1-2)C1CCCCC1,nt,nt,nt,nt,nt,3
C/C(CC(=O)Nc1ccc2c(c1)OCO2)=N\NC(=O)c1ccc(N)cc1,4,-6,9.6*,-1,0,-6
COC(=O)/C=C/c1ccc2c(c1)OCO2,2,-2,1,0,0,-3
Cc1nc(-c2ccccn2)nc(N2CCOCC2)c1Cl,-6,-3,10*,-1,0,8
CCn1c(C)nc2cc(C(=O)N3N=C(CCOC)CC3(O)C(F)(F)F)ccc21 (centres undefined),-4,-2,-3,1,0,5
CCOC(=O)C1CCN(S(=O)(=O)c2ccc(Cl)s2)CC1,nt,nt,nt,nt,nt,3
c1ccc(-c2csc(NC3=NCCCCC3)n2)cc1,0,-7,-1,2,2,3
CCOC(=O)Cc1csc(NC(=O)Cn2c(=O)oc3ccccc32)n1,0,-8,-2,0,0,0
